Test results published in ChEMBL document CHEMBL1139354, “New derivatives of farnesylthiosalicylic acid (salirasib) for cancer treatment: farnesylthiosalicylamide inhibits tumor growth in nude mice models” (J Med Chem, 2009).
The source made the active and inactive calls. No cut-off for these calls is given here.

Columns and labels:
PANC-1 [1] = assay: Cytotoxicity against human PANC1 cells after 5 to 7 days; type: functional, cell-based
Outline: (§1)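 U87 or Panc-1 cells were seeded at 5000 per well in DMEM/10% FCS and grown 24 h. Cells were then exposed to 6.25-100 µM in medium with 0.1% DMSO, or to vehicle. After 5-7 days cells were counted directly and IC50 was read from growth curves (2 independent experiments, n = 8, mean ± SD).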

[2] = Cytotoxicity against human U87 cells after 5 to 7 days; type: functional, cell-based, U-87MG ATCC; conditions: U-87 MG; outline: as §1
PANC-1 [3] = assay: Effect on Ras signaling in human PANC1 cells assessed as inhibition of total Ras-GTP level at 50 uM after 24 hrs by immunoblot method; type: functional; conditions: PANC-1, 24 h
Outline: (§2)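 Cells were seeded at 1.5 × 10⁶ per 10-cm dish, grown 24 h, then exposed to 50 µM or 0.1% DMSO for 24 h. Lysates in Tris pH 7.6/MgCl2/NaCl/NP40/DTT buffer went through a GST-Raf-RBD pull-down, followed by immunoblots with pan-Ras or isoform-specific antibodies. Bands were detected by ECL and quantified by densitometry. Inhibition was calculated as control active-Ras % minus treated active-Ras % (mean ± SD).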

PANC-1 [4] = assay: Effect on Ras signaling in human PANC1 cells assessed as inhibition of KRas-GTP level at 50 uM after 24 hrs by immunoblot method; type: functional; conditions: PANC-1, 24 h; outline: as §2
PANC-1 [5] = assay: Effect on Ras signaling in human PANC1 cells assessed as inhibition of NRas-GTP level at 50 uM after 24 hrs by immunoblot method; type: functional; conditions: PANC-1, 24 h; outline: as §2
[6] = Effect on Ras signaling in human U87 cells assessed as inhibition of total Ras-GTP level at 50 uM after 24 hrs by immunoblot method; type: functional, cell-based; conditions: U-87MG ATCC; outline: as §2
[7] = Effect on Ras signaling in human U87 cells assessed as inhibition of KRas-GTP level at 50 uM after 24 hrs by immunoblot method; type: functional, cell-based; conditions: U-87MG ATCC; outline: as §2
[8] = Effect on Ras signaling in human U87 cells assessed as inhibition of NRas-GTP level at 50 uM after 24 hrs by immunoblot method; type: functional, cell-based; conditions: U-87MG ATCC; outline: as §2
[9] = Elimination half life in Sprague-Dawley rat at 40 mg/kg, po; type: ADME, organism-based; design: dose 40 mg/kg, route oral; conditions: in vivo
[10] = Cmax in Sprague-Dawley rat at 40 mg/kg, po; type: ADME, organism-based; design: dose 40 mg/kg, route oral; conditions: in vivo
[11] = AUC (0 to infinity) in Sprague-Dawley rat at 40 mg/kg, po; type: ADME, organism-based; design: time infinity, dose 40 mg/kg, route oral; conditions: plasma
U-87MG ATCC = assay: Antitumor activity against human U87 cells xenografted CD1-Nu mouse at 100 mg/kg, po twice daily assessed as increase tumor volume after 9 days; type: functional, organism-based; design: dose 100 mg/kg
Outline: (§3)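 Nude mice under ketamine/xylazine received 5 × 10⁵ U87 cells into the striatum (1 µL/min for 5 min). Gd-DTPA contrast MRI on day 4 confirmed tumors and mice were grouped by size. From day 5 they received 100 mg/kg orally twice a day in corn oil, or vehicle. Tumor volumes were read from T1-weighted follow-up MRI. Normalized growth was taken as (follow-up volume − initial volume)/initial volume (n = 7, Mann-Whitney).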

[12] = Effect on Ras signaling in human U87 cells assessed as decrease in phospho-ERK level at 50 uM after 24 hrs by immunoblot method; type: functional, cell-based; conditions: U-87MG ATCC
Outline: (§4)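 Cells were seeded at 1.5 × 10⁶ per 10-cm dish, grown overnight in 10% FCS, then treated with 50 µM or 0.1% DMSO for 24 h. Lysates in Tris pH 7.6/MgCl2/NaCl/NP40/DTT buffer were immunoblotted for phospho-ERK1/2 and phospho-Akt, with β-tubulin as loading reference. Detection was by ECL.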

[13] = Effect on Ras signaling in human U87 cells assessed as decrease in phospho-AKT level at 50 uM after 24 hrs by immunoblot method; type: functional, cell-based; conditions: U-87MG ATCC; outline: as §4
PANC-1 [14] = assay: Effect on Ras signaling in human PANC1 cells assessed as decrease in phospho-ERK level at 50 uM after 24 hrs by immunoblot method; type: functional, cell-based; outline: as §4
PANC-1 [15] = assay: Effect on Ras signaling in human PANC1 cells assessed as decrease in phospho-AKT level at 50 uM after 24 hrs by immunoblot method; type: functional, cell-based; outline: as §4
[16] = Elimination half life in Sprague-Dawley rat at 100 mg/kg, po; type: ADME, organism-based; design: dose 100 mg/kg, route oral; conditions: in vivo
Outline: (§5)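 Male Sprague-Dawley rats (275-285 g) given a single oral dose of 100 mg/kg in corn oil. Arterial blood was taken under anesthesia at 10-330 min (4 animals per time point). Plasma was protein-precipitated with acetonitrile, propranolol served as internal standard, and samples were run on isocratic C18 LC-MS/MS (calibration 1-2500 ng/mL). Parameters came from a noncompartmental fit of the mean concentration-time data.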

[17] = Cmax in Sprague-Dawley rat at 100 mg/kg, po; type: ADME, organism-based; design: dose 100 mg/kg, route oral; conditions: in vivo; outline: as §5
[18] = AUC (0 to infinity) in Sprague-Dawley rat at 100 mg/kg, po; type: ADME, organism-based; design: time infinity, dose 100 mg/kg, route oral; conditions: plasma; outline: as §5
[19] = Antitumor activity against human U87 cells xenografted CD1-Nu mouse at 100 mg/kg, po twice daily assessed as inhibition of tumor growth after 4 days; type: functional, U-87MG ATCC; conditions: U-87 MG, 96 h; outline: as §3
[20] = Antitumor activity against human U87 cells xenografted CD1-Nu mouse at 100 mg/kg, po twice daily assessed as inhibition of tumor growth after 9 days; type: functional, U-87MG ATCC; conditions: U-87 MG, 216 h; outline: as §3
PANC-1 [21] = assay: Antitumor activity against human PANC1 cells xenografted CD1-Nu mouse at 100 mg/kg, po daily assessed as decrease in tumor weight after 18 days
[22] = Effect on Ras signaling in human U87 cells assessed as inhibition of HRas-GTP level at 50 uM after 24 hrs by immunoblot method; type: functional, cell-based; conditions: U-87MG ATCC; outline: as §2

Row | Structure (SMILES) | IC50 (PANC-1 [1]) | IC50 [2] | inhibition at 50 µM (PANC-1 [3]) | inhibition at 50 µM (PANC-1 [4]) | inhibition at 50 µM (PANC-1 [5]) | inhibition [6] | inhibition [7] | inhibition [8] | further results
1 | CNC(=O)c1ccccc1SC/C=C(\C)CC/C=C(\C)CCC=C(C)C | 10 µM | 18 µM | 39.7% | 52% | 18.8% | 34.7% | 32.6% | 22.5% | 
2 | CC(C)=CCC/C(C)=C/CC/C(C)=C/CSc1ccccc1C(=O)OC(C)C | 70 µM | 52 µM |  |  |  |  |  |  | 
3 | CC(C)=CCC/C(C)=C/CC/C(C)=C/CSc1ccccc1C(=O)O [SALIRASIB] | 35 µM | 50 µM |  |  |  |  |  |  | half-life [9]: 2.36 h; Cmax [10]: 2160 ng/mL; AUC(0-inf) [11]: 6210 ng·h/mL
4 | CC(C)=CCC/C(C)=C/CC/C(C)=C/CSc1ccccc1C(N)=O | 20 µM | 10 µM | 37.4% | 56% | 8.6% | 33% | 50.8% | 37.3% | Activity (U-87MG ATCC): Active; Activity [12]: Active; Activity [13]: Active; Activity (PANC-1 [14]): inactive; Activity (PANC-1 [15]): inactive; half-life [16]: 5.23 h; Cmax [17]: 371 ng/mL; AUC(0-inf) [18]: 1810 ng·h/mL; inhibition in vivo at 100 mg/kg [19]: 80%; inhibition in vivo at 100 mg/kg [20]: 50%; Activity (PANC-1 [21]): Active
5 | CC(C)=CCC/C(C)=C/CC/C(C)=C/CSc1ccccc1C(=O)N(C)C | 22 µM | 20 µM | 38.6% | 48% | 13.6% | 45.4% | 28% | 41% | inhibition [22]: 14%
6 | CC(C)=CCC/C(C)=C/CC/C(C)=C/CSc1ccccc1C(=O)OCc1ccccc1 | 95 µM | 30 µM |  |  |  |  |  |  | 
7 | COCOC(=O)c1ccccc1SC/C=C(\C)CC/C=C(\C)CCC=C(C)C | 12 µM | 10 µM | 2.6% | 19.9% |  |  | 4.8% | 5.1% | 
8 | COC(=O)c1ccccc1SC/C=C(\C)CC/C=C(\C)CCC=C(C)C | 30 µM | 10 µM | 5.3% | 11.9% |  |  | 23.8% | 18.7% | 
